For test [1], the system named is Mus musculus. The experiment in a line: Inhibition of lipogenesis in C57BL/6 mouse supplemented with high-fat diet assessed as decrease in weight of epididymal white adipose tissue (eWAT) at 20 mg/kg/day, ip administered for 1 week. Type of test: functional, organism-based. The settings on record: time 1.0 weeks. The essentials:
(§1)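 Male C57BL/6 mice were fed high-fat diet for 14 weeks from 5 weeks of age, then injected ip with 20 mg·kg−1·day−1 for 7 days or given vehicle. Epididymal and inguinal WAT were weighed, examined by H&E, and analysed. Transcripts were measured by Trizol/SYBR Green RT-qPCR; proteins by western blot. n = 5–9; mean ± SEM.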

Test [2] relates to Mus musculus. In words: Inhibition of lipogenesis in C57BL/6 mouse supplemented with high-fat diet assessed as decrease in FABP4 mRNA expression at 20 mg/kg/day, ip administered for 1 week measured measured by RT-qPCR assay. Type of test: functional, organism-based. As to conditions: time 1.0 weeks. A digest of the protocol:
as §1
Background: Quantitative PCR measures a nucleic acid by following its amplification.

Test [3] concerns Mus musculus. In words: Inhibition of lipogenesis in C57BL/6 mouse supplemented with normal chow diet assessed as decrease in PPARgamma mRNA expression at 20 mg/kg/day, ip administered for 1 week measured measured by RT-qPCR assay. Type of test: functional, organism-based. The settings on record: time 1.0 weeks. The essentials:
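Eight-week-old male C57BL/6 mice on normal chow were given 20 mg·kg−1·day−1 ip daily for 7 days or vehicle. Epididymal WAT was collected. Lipogenic, adipogenic and fatty-acid-oxidation transcripts were quantified by Trizol extraction and SYBR Green RT-qPCR. FAS, ACC, PPARγ and C/EBPα protein were assessed by western blot. n = 5–9; mean ± SEM.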

Test [4] relates to Adipocyte. In words: Inhibition of lipogenesis in mouse adipocytes isolated stromal vascular cells assessed as decrease in C/EBPalpha protein expression measured after 24 hrs by western blot analysis. Type of test: functional, cell-based.
The subject of test [5] is Hepatocyte. In words: Inhibition of lipogenesis in mouse primary hepatocytes assessed as decrease in HMGCS1 mRNA expression at 3 uM in presence of 100 nM insulin and 5 to 25 mM glucose measured after 18 hrs by RT-qPCR assay. Type of test: functional, cell-based. A digest of the protocol:
(§2)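 Primary hepatocytes isolated from C57BL/6 mice by two-step perfusion. Cells incubated 18 h with 3 μM inhibitor, with 0 or 100 nM insulin and 5 or 25 mM glucose. Transcripts quantified by SYBR Green RT-qPCR after Trizol RNA extraction; proteins by western blot of lysates. Mean ± SEM.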

The subject of test [6] is Hepatocyte. In words: Inhibition of lipogenesis in mouse primary hepatocytes assessed as decrease in SCD1 mRNA expression at 3 uM in presence of 100 nM insulin and 5 to 25 mM glucose measured after 18 hrs by RT-qPCR assay. The class given is functional, cell-based. The essentials: as §2
Test [7] relates to Hepatocyte. The experiment in a line: Inhibition of lipogenesis in mouse primary hepatocytes assessed as decrease in ACC protein expression at 3 uM in presence of 100 nM insulin and 5 to 25 mM glucose measured after 18 hrs by western blot analysis. The class given is functional, cell-based. (In general: A western blot detects proteins with antibodies after separation by electrophoresis.)

In test [8] the test system is Hepatocyte. The experiment in a line: Inhibition of lipogenesis in mouse primary hepatocytes assessed as decrease in ChREBP protein expression at 3 uM in presence of 100 nM insulin and 5 to 25 mM glucose measured after 18 hrs by western blot analysis. The class given is functional, cell-based.
Test [9] has as its system Hepatocyte. The experiment in a line: Inhibition of lipogenesis in mouse primary hepatocytes assessed as increase in CPT1alpha mRNA expression at 3 uM in presence of 100 nM insulin and 5 to 25 mM glucose measured after 18 hrs by RT-qPCR assay. Type of test: functional, cell-based. The essentials: as §2
Test [10] relates to Hepatocyte. In words: Inhibition of lipogenesis in mouse primary hepatocytes assessed as increase in ACO mRNA expression at 3 uM in presence of 100 nM insulin and 5 to 25 mM glucose measured after 18 hrs by RT-qPCR assay. The class given is functional, cell-based. The essentials:
as §2

For test [11], the system named is Hepatocyte. The experiment in a line: Inhibition of glucogenesis in mouse primary hepatocytes stimulated with 100 uM 8-Br-cAMP assessed as effect on PGC1alpha mRNA expression at 3 uM measured after 8 hrs by RT-qPCR assay. The class given is functional, cell-based. The essentials:
(§3)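 Primary mouse hepatocytes treated with 3 μM compound and 100 μM 8-Br-cAMP for 8 h. Trizol RNA, SYBR Green RT-qPCR of the named transcript. Mean ± SEM, three independent experiments.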

The subject of test [12] is Hepatocyte. The experiment in a line: Inhibition of glucogenesis in mouse primary hepatocytes stimulated with 100 uM 8-Br-cAMP assessed as effect on HNF4alpha mRNA expression at 3 uM measured after 8 hrs by RT-qPCR assay. Type of test: functional, cell-based. A digest of the protocol: as §3
The species entered for test [13] is Mus musculus. In words: Inhibition of glucogenesis in mouse assessed as decrease in hepatic FOXO1 protein expression measured by western blot analysis. The class given is functional, organism-based. A digest of the protocol: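 Livers from vehicle- or treated mice (ip 20 mg·kg−1·day−1 for 7 days) homogenized in lysis buffer; FOXO1 and C/EBPα analysed by western blot.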

Test [14] deals with Hepatocyte. In words: Inhibition of glucogenesis in mouse primary hepatocytes stimulated with 100 uM 8-Br-cAMP assessed as decrease in PEPCK protein expression at 3 uM in presence of cAMP measured after 16 hrs by western blot.

Each structure is given as a SMILES string. The source made the active and inactive calls. The calls are words filed in the database; no cut-off is given here.

Consider `CNC(=O)Nc1ccc2c(c1)CCS21OC(=O)N(CC(=O)N(Cc2ccc(F)cc2)[C@@H](C)C(F)(F)F)C1=O` (some centres undefined), for which the inhibition entry in [1], in [2], in [3], in test [4], in [5] and in [6] was “Active” each time. The inhibition result in [7], in test [8], in [9], in test [10], in test [13] and in test [14] was “Active” each time. Moreover, the inhibition entry in test [11] and in test [12] was “inactive” in each case.

The values are drawn from ChEMBL document CHEMBL5674890, “Selective inhibition of CBP/p300 HAT by A-485 results in suppression of lipogenesis and hepatic gluconeogenesis” (Cell Death Dis, 2020).
